# High-throughput results deposited in PubChem BioAssay by several laboratories.
# Hits are enriched below; roughly 1.7% of the tested compounds scored in any of these assays.
# DNMT1 inh: human DNMT1 methyltransferase inhibitors, primary screen, biochemical, molecular beacon, fluorescence, HinP1I cleavage, uHTS | DNA (cytosine-5)-methyltransferase 1 (Homo sapiens), P26358 | inhibition (reported as % activation of signal), % at 10 µM | 360,000 compounds, 0.83% hits | AID 588458, 2011; in the data active means inhibition above about 50%
# Scp1 inh: Scp-1 phosphatase inhibitors, primary screen, biochemical, colorimetric, uHTS | Carboxy-terminal domain RNA polymerase II polypeptide A small phosphatase 1 (Homo … | Recombinant Scp1, phosphopeptide, malachite green phosphate absorbance | inhibition, % at 20 µM | 340,000 compounds, 0.88% hits | AID 493091, 2011;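 active means inhibition above about 50% at 20 µM, limit read from the data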;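 further: plate controls were DMSO wells with enzyme for no effect and wells lacking enzyme for full effect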
#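 Test system: SCP-1 catalytic domain; Buffer or medium: Acidic Tris acetate buffer with magnesium and detergent; Also added: Phosphorylated 17-residue peptide substrate; Compound: single 20 µM dose, 1% DMSO; Schedule: enzyme reaction 45 min at room temperature, colour 5 min, stabilisation 30 min; Signal: Phosphate-binding colour reagent, absorbance read at 630 nm.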
# STEP inh: STEP phosphatase inhibitors, primary screen, biochemical, fluorescence intensity, uHTS; Tyrosine-protein phosphatase non-receptor type 5 (Homo sapiens), P54829; recombinant STEP, OMFP fluorogenic substrate; inhibition, % at 20 µM; 360,000 compounds, 0.25% hits;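 active means inhibition at 20 µM, scaled per plate between control wells, above about 37%, limit read from the data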;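 further: 0% = DMSO with enzyme and substrate and 100% = substrate only without enzyme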
#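 Material: STEP (striatal-enriched tyrosine phosphatase) enzyme, cell-free; Compound dosing: 20 µM single dose in 1% DMSO; Technique: fluorescence read at 480 nm ex / 540 nm em; Times: reaction 20 min, ambient temperature; Medium: 50 mM Bis-Tris pH 6.0 with 2.5 mM DTT and 0.005% Tween 20; Also added: OMFP at 25 µM.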
# LMPTP block: LMPTP phosphatase inhibitors, primary screen, biochemical, fluorescence intensity, uHTS; recombinant LMPTP-A, OMFP fluorogenic substrate; inhibition, % at 20 µM; 360,000 compounds, 0.22% hits; AID 651560, 2012;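 active means compounds that cut the enzyme signal by at least half of the control window in the single-dose screen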;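 further: plate controls were DMSO wells with enzyme plus substrate for no effect and substrate without enzyme for full effect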
#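 Test system: LMPTP-A phosphatase enzyme. Amount: LMPTP-A at 0.625 nM final in the reaction. Reagent: OMFP substrate, 400 µM final. Times: 50 min at room temperature. Signal: endpoint fluorescence intensity from OMFP dephosphorylation. Read-out basis: % inhibition. Benchmarks: no-enzyme and uninhibited controls.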
# Casp6 inh: human caspase-6 inhibitors, primary screen, biochemical, VEID-R110 fluorescence, single point, set 2; P55212; purified caspase-6, Z-VEID-R110 cleavage fluorescence; inhibition, % at 12.5 µM; 350,000 compounds, 0.53% hits; AID 686996, 2013;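 active means mean inhibition across replicates at least about 35%, with every replicate also reaching that limit, limit read from the data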;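 further: 0% = median of neutral control wells and 100% = no fluorescence left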
# Target sequence (P55212 24-179 limits assumed): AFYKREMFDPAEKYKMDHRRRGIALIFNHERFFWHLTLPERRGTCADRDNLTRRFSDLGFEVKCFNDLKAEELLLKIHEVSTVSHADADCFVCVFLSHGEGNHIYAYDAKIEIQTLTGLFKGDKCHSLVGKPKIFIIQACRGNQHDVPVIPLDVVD
# Target sequence (P55212 194-293 limits assumed): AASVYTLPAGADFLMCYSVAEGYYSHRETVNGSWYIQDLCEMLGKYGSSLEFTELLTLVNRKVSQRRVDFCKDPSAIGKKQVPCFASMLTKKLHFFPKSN
# SUMO1-SIM PPI: modulators of SUMO1 protein-protein interactions, primary screen, biochemical, uHTS; SUMO1 binding to a labelled peptide, TR-FRET, 1 h; Small ubiquitin-related modifier 1 (Homo sapiens), P63165; 360,000 compounds, 0.33% hits; AID 602429, 2012; inhibition, % at 20 µM; in the data active means inhibition above about 37%
# Target sequence (P63165 whole entry, looked up): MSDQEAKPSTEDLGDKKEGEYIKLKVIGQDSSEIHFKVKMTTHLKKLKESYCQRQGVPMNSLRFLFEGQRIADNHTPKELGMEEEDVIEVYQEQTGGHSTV
# Active calls of the source: *; · = no result given.
SMILES,DNMT1 inh,Scp1 inh,STEP inh,LMPTP block,Casp6 inh,SUMO1-SIM PPI
CCNC(=O)[C@H]1[C@H](CO)[C@H]2Cn3c(ccc(-c4ccc(F)cc4)c3=O)[C@H]2N1CC1CC1,·,·,·,·,-1,·
CCN(CC)CCN(CC)Cc1ccccc1Br,4,-6,2,-4,56*,0
COc1cc(OC)cc(C(=O)NNC(=O)CNC(=O)c2cccs2)c1,-6,-1,2,1,62*,5
COc1ccc(/C=N/NC(=O)c2cc(C3CC3)[nH]n2)cc1OC,0,-3,0,0,2,-11
COCC(=O)Nc1ccccc1C(=O)Nc1ccc(OC)cc1,2,-5,0,-1,·,-2
CCN(C[C@H]1N[C@@](Cc2ccccc2)(C(=O)OC)[C@H]2C(=O)N(Cc3ccccc3)C(=O)[C@@H]12)S(=O)(=O)c1ccc(C(C)(C)C)cc1,3,-17,2,2,0,4
N#Cc1c(SCC(=O)Nc2ccccc2C(F)(F)F)sc2c(O)cc(=O)[nH]c12,5,23,6,1,43*,2
COc1cc(/C=C2/SC(=S)N(CC(=O)O)C2=O)ccc1OC(=O)c1cccs1,0,26,0,4,5,2
N#CC1=C(N)Oc2cc(O)c(Cl)cc2C1c1ccccc1F (stereo unspecified),10,2,-6,-2,44*,-18
COCCNc1nc(-c2ccc(OC)cc2)c(-c2ccc(OC)cc2)s1,-13,-24,4,3,92*,-6
COc1ccc(/C(C)=N/NC(=O)c2ccncc2)cc1,2,-8,-3,0,-4,4
CO[C@H]1CN(C)C(=O)c2cc(NC(=O)C3CCC3)ccc2OC[C@@H](C)N(CC2CCCCC2)C[C@H]1C,·,·,·,·,3,·
COc1cccc2cc(C(=O)NCc3ccco3)c(=O)oc12,-1,-3,-1,-2,5,-16
Cc1cccc(C)c1NC(=O)C(C1CC1)n1c(=O)c(-c2ccco2)nc2ccccc21 (stereo unspecified),·,·,·,2,36*,-9
CC(=O)OCC1=C(C(=O)O)N2C(=O)[C@@H](NC(=O)CSc3ccncc3)[C@H]2SC1,45,77*,4,2,38*,15
CCN(CC(=O)NC(=O)Nc1ccccc1F)Cc1ccccc1,1,-6,-2,1,-4,2
CCC12CN(C(=O)c3ccco3)CC(CC)(CN(C(=O)c3ccco3)C1)C2=O,0,7,-2,-1,55*,2
C#CCOCCOCCOCCNc1nc(N2CCN(C(=O)CCCCCCCCCCNC(=O)[C@@H](CCSC)n3cc(CCO)nn3)CC2)nc(N2CCN(C(=O)CCCCCCCCCCNC(=O)[C@H](CCCN=C(N)N)n3cc(C[C@@H](C)CC)nn3)CC2)n1,-106,43,18,12,·,80*
Cc1cccc(C)c1NC(=O)C1(C)CN(S(C)(=O)=O)CC(=O)N1C1CC1 (stereo unspecified),·,·,·,0,-3,-2
NC(=O)Cn1nnc(-c2ccc(CN3CCCCC3)cc2)n1,3,-1,1,0,2,58*
Cn1c(CC(=O)NNC(=O)c2ccc(F)cc2Cl)nc2ccccc21,0,-8,2,-1,0,43*
C=CCN(C(=O)CSc1nc2ccsc2c(=O)n1Cc1ccc(C(=O)O)cc1)c1ccccc1,5,·,6,0,1,7
